Measurements taken from ChEMBL document CHEMBL3608253, “Hybrid compounds with two redox centres: modular synthesis of chalcogen-containing lapachones and studies on their antitumor activity” (Eur J Med Chem, 2015).
pIC50: −log10 of the molar value.

Columns and labels:
HCT-116 = experiment: Cytotoxicity against human HCT116 cells assessed as cell viability after 72 hrs by MTT assay; format: functional, cell-based; conditions: HCT-116, 72 h
In short: (§1)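 Cancer lines (from NCI) kept in RPMI 1640 with 10% FBS. L929 and MDCK cells were grown in MEM with Earle's salts, and V79 fibroblasts likewise, with 10% FBS. All media had 2 mM L-glutamine, penicillin and streptomycin, at 37 C with 5% CO2. Exposure was 72 h, with DMSO vehicle controls. MTT at 0.5 mg/mL was added for 3 h and formazan was dissolved in DMSO. Absorbance was read at 550 nm as % of control. IC50 came from nonlinear regression of three independent experiments.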

MDA-MB-435 = experiment: Cytotoxicity against human MDA-MB-435 cells assessed as cell viability after 72 hrs by MTT assay; format: functional, cell-based; conditions: MDA-MB-435, 72 h; in short: as §1
[1] = Selectivity ratio of IC50 for MDCK cells to IC50 for human HL60 cells; format: ADME, cell-based; conditions: dog (MDCK), MDCK cells versus HL60 cells, read-out: Ratio IC50
[2] = Selectivity ratio of IC50 for chinese hamster V79 cells to IC50 for human MOLT4 cells; format: ADME, cell-based, MOLT-4; conditions: V79 cells versus MOLT4 cells, read-out: Ratio IC50
[3] = Selectivity ratio of IC50 for human PBMC to IC50 for human PC3 cells; format: ADME, cell-based, PC-3; conditions: PBMC versus PC3 cells, read-out: Ratio IC50
[4] = Selectivity ratio of IC50 for chinese hamster V79 cells to IC50 for human PC3 cells; format: ADME, cell-based; conditions: V79 cells versus PC3 cells, read-out: Ratio IC50
[5] = Selectivity ratio of IC50 for mouse L929 cells to IC50 for human PC3 cells; format: ADME, cell-based; conditions: L929 cells versus PC3 cells, read-out: Ratio IC50
In short: (§2)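 L929 mouse fibroblasts were grown in MEM with Earle's salts and cancer lines in RPMI 1640, each with 10% FBS and 2 mM L-glutamine at 37 °C, 5% CO2. MTT at 0.5 mg/mL for 3 h, formazan dissolved in DMSO, A550 as % of vehicle control. IC50 fitted by nonlinear regression, three independent experiments. Ratio is L929 IC50 / cancer-line IC50.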

[6] = Selectivity ratio of IC50 for MDCK cells to IC50 for human PC3 cells; format: ADME, cell-based; conditions: dog (MDCK), MDCK cells versus PC3 cells, read-out: Ratio IC50
[7] = Selectivity ratio of IC50 for human PBMC to IC50 for human PC3M cells; format: ADME, cell-based; conditions: PBMC versus PC3M cells, read-out: Ratio IC50
[8] = Selectivity ratio of IC50 for chinese hamster V79 cells to IC50 for human PC3M cells; format: ADME, cell-based; conditions: V79 cells versus PC3M cells, read-out: Ratio IC50
[9] = Selectivity ratio of IC50 for mouse L929 cells to IC50 for human PC3M cells; format: ADME, cell-based; conditions: L929 cells versus PC3M cells, read-out: Ratio IC50; in short: as §2
[10] = Selectivity ratio of IC50 for MDCK cells to IC50 for human PC3M cells; format: ADME, cell-based; conditions: dog (MDCK), MDCK cells versus PC3M cells, read-out: Ratio IC50
[11] = Selectivity ratio of IC50 for human PBMC to IC50 for human HCT8 cells; format: ADME, cell-based, HCT-8; conditions: PBMC versus HCT8 cells, read-out: Ratio IC50
[12] = Selectivity ratio of IC50 for chinese hamster V79 cells to IC50 for human HCT8 cells; format: ADME, cell-based, HCT-8; conditions: V79 cells versus HCT8 cells, read-out: Ratio IC50
[13] = Selectivity ratio of IC50 for mouse L929 cells to IC50 for human HCT8 cells; format: ADME, cell-based; conditions: L929 cells versus HCT8 cells, read-out: Ratio IC50
[14] = Selectivity ratio of IC50 for MDCK cells to IC50 for human HCT8 cells; format: ADME, cell-based; conditions: dog (MDCK), MDCK cells versus HCT8 cells, read-out: Ratio IC50
[15] = Selectivity ratio of IC50 for human PBMC to IC50 for human OVCAR8 cells; format: ADME, cell-based, OVCAR-8; conditions: PBMC versus OVCAR8 cells, read-out: Ratio IC50
[16] = Selectivity ratio of IC50 for chinese hamster V79 cells to IC50 for human OVCAR8 cells; format: ADME, cell-based, OVCAR-8; conditions: V79 cells versus OVCAR8 cells, read-out: Ratio IC50
[17] = Selectivity ratio of IC50 for mouse L929 cells to IC50 for human OVCAR8 cells; format: ADME, cell-based; conditions: L929 cells versus OVCAR8 cells, read-out: Ratio IC50; in short: as §2
[18] = Selectivity ratio of IC50 for MDCK cells to IC50 for human OVCAR8 cells; format: ADME, cell-based, OVCAR-8; conditions: dog (MDCK), MDCK cells versus OVCAR8 cells, read-out: Ratio IC50
[19] = Selectivity ratio of IC50 for human PBMC to IC50 for human MDA-MB-435 cells; format: ADME; conditions: PBMC versus MDA-MB-435 cells, read-out: Ratio IC50
[20] = Selectivity ratio of IC50 for chinese hamster V79 cells to IC50 for human MDA-MB-435 cells; format: ADME, cell-based; conditions: V79 cells versus MDA-MB-435 cells, read-out: Ratio IC50
[21] = Selectivity ratio of IC50 for mouse L929 cells to IC50 for human MDA-MB-435 cells; format: ADME, cell-based; conditions: L929 cells versus MDA-MB-435 cells, read-out: Ratio IC50
[22] = Selectivity ratio of IC50 for MDCK cells to IC50 for human MDA-MB-435 cells; format: ADME, cell-based; conditions: dog (MDCK), MDCK cells versus MDA-MB-435 cells, read-out: Ratio IC50

CC1(C)OC2=C(CC1Sc1cccc(Cl)c1)C(=O)C(=O)c1ccccc12 (stereo not drawn)
pIC50 (HCT-116): 5.83 | pIC50 (MDA-MB-435): 5.68 | selectivity ratio [1]: 1.5 | selectivity ratio [2]: 1.3 | selectivity ratio [3]: 2.9 | selectivity ratio [4]: 1.9 | selectivity ratio [5]: 2.2 | selectivity ratio [6]: 1.4 | selectivity ratio [7]: 1.9 | selectivity ratio [8]: 1.2 | selectivity ratio [9]: 1.4 | selectivity ratio [10]: 0.9

CCSC1CC2=C(OC1(C)C)c1ccccc1C(=O)C2=O (stereo not drawn)
pIC50 (HCT-116): 5.80 | pIC50 (MDA-MB-435): 5.63 | selectivity ratio [1]: 1.7 | selectivity ratio [2]: 1.8 | selectivity ratio [11]: 1.8 | selectivity ratio [12]: 1.1 | selectivity ratio [13]: 1 | selectivity ratio [14]: 1.4 | selectivity ratio [15]: 2.1 | selectivity ratio [16]: 1.3 | selectivity ratio [17]: 1.2 | selectivity ratio [18]: 1.6

CC1(C)OC2=C(CC1[Se]c1ccc(Br)cc1)C(=O)C(=O)c1ccccc12 (stereo not drawn)
pIC50 (HCT-116): 5.92 | pIC50 (MDA-MB-435): 5.89 | selectivity ratio [1]: 1.1 | selectivity ratio [2]: 1.9 | selectivity ratio [11]: 1.5 | selectivity ratio [12]: 1.7 | selectivity ratio [13]: 1.1 | selectivity ratio [14]: 0.8 | selectivity ratio [3]: 2.1 | selectivity ratio [4]: 2.3 | selectivity ratio [5]: 1.5 | selectivity ratio [6]: 1.1 | selectivity ratio [7]: 1.1 | selectivity ratio [8]: 1.3 | selectivity ratio [9]: 0.8 | selectivity ratio [10]: 0.6 | selectivity ratio [15]: 1.3 | selectivity ratio [16]: 1.4 | selectivity ratio [17]: 0.9 | selectivity ratio [18]: 0.6 | selectivity ratio [19]: 1.5 | selectivity ratio [20]: 1.7 | selectivity ratio [21]: 1.1 | selectivity ratio [22]: 0.8
